The values below come from ChEMBL document CHEMBL1152771, “Identification of Shc Src homology 2 domain-binding peptoid-peptide hybrids” (J Med Chem, 2009).

pKd: −log10 of the molar value. Calls of active or inactive are those of the source. No cut-off for these calls is given here. Where a SMILES comes first, the peptide text is derived from it. [ ]: non-standard residue; d: D form. The star is where a group is joined. X2 = O=C(c1cc(N=C=S)ccc1-c1c2ccc(=O)cc-2oc2cc(O)ccc12)*; pY = N[C@@H](Cc1ccc(OP(=O)(O)O)cc1)C(=O)O; Ava = NCCCCC(=O)O; GABA = NCCCC(=O)O

In assay [1] the target is T1, SHC-transforming protein 1 (Homo sapiens) (UniProt P29353).
T1 sequence (whole entry): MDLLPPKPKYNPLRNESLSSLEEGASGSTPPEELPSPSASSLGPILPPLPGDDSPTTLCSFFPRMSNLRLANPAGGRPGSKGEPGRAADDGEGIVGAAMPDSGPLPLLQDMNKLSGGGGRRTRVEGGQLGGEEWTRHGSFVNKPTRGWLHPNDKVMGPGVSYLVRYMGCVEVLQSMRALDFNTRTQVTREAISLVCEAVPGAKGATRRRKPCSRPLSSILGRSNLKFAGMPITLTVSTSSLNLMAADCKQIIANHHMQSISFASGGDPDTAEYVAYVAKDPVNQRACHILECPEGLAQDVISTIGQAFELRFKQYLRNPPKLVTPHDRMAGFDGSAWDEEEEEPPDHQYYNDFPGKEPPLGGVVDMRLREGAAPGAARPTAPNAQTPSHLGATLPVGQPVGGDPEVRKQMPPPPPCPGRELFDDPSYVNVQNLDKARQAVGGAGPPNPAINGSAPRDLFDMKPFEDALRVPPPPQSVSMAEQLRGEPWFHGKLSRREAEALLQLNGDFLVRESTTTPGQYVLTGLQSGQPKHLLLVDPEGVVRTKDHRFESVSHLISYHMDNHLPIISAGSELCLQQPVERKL
Nature of the assay: Inhibition of Shc Src homology 2 domain binding to cMet expressed in human B5/589 cells at 10 uM. Format: cell-based. In short, it runs like this:
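B5/589 human mammary epithelial cells serum-starved 48 h, then exposed 1 h to peptide (10 μM) or none. HGF stimulation at 50 ng/mL for 20 min, then lysis in cold detergent buffer (pH 7.4). c-Met captured with biotinylated antibody on streptavidin resin; co-precipitated Shc and recovered c-Met detected by SDS-PAGE and immunoblot with chemiluminescence.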

Assay [2] has as its target T1, SHC-transforming protein 1 (Homo sapiens). Nature of the assay: (§1) Binding affinity to Shc Src homology 2 domain by fluorescence anisotropy. In short, it runs like this:
(§2)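 Direct binding: 5 nM N-terminal fluorescein-labelled peptide in 10 mM HEPES, 150 mM NaCl pH 7.5 with 10% (v/v) DMSO; Shc SH2 protein serially diluted from 100 μM. Excitation 485 nm, parallel and perpendicular emission at 535 nm. Kd from fitting anisotropy versus protein concentration to a single-site binding model.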

In assay [3] the target is T2, SHC-transforming protein 1 (Homo sapiens, UniProt P29353).
T2 sequence (P29353 whole entry): T1 sequence (whole entry)
The assay is described as §1. In short, it runs like this:
as §2

With `CC(=O)N[C@@H](CCCNC(=N)N)C(=O)N[C@@H](CCCNC(=N)N)C(=O)N[C@@H](CCCNC(=N)N)C(=O)N[C@@H](CCCNC(=N)N)C(=O)N[C@@H](CCCNC(=N)N)C(=O)N[C@@H](CCCNC(=N)N)C(=O)N[C@@H](CCCNC(=N)N)C(=O)N[C@@H](CCCNC(=N)N)C(=O)NCCOCCOCCOCCNC(=O)[C@H](CO)NC(=O)[C@H](CC(C)C)NC(=O)CNC(=O)[C@H](CCC(N)=O)NC(=O)[C@H](Cc1ccc(OP(=O)(O)O)cc1)NC(=O)CCCCNC(=O)c1cc(N=C=S)ccc1-c1c2ccc(=O)cc-2oc2cc(O)ccc12`, in assay [1], the outcome was Active.

As for `CC[C@H](C)[C@H](NC(=O)[C@H](CCCCN)NC(=O)[C@@H](NC(=O)[C@H](CCC(N)=O)NC(=O)[C@H](CCCNC(=N)N)NC(C)=O)[C@@H](C)CC)C(=O)N[C@@H](Cc1c[nH]c2ccccc12)C(=O)N[C@@H](Cc1ccccc1)C(=O)N[C@@H](CCC(N)=O)C(=O)N[C@@H](CC(N)=O)C(=O)N[C@@H](CCCNC(=N)N)C(=O)N[C@@H](CCCNC(=N)N)C(=O)N[C@@H](CCSC)C(=O)N[C@@H](CCCCN)C(=O)N[C@@H](Cc1c[nH]c2ccccc12)C(=O)N[C@@H](CCCCN)C(=O)N[C@@H](CCCCN)C(=O)NCCOCCOCCOCCNC(=O)[C@H](CO)NC(=O)[C@H](CC(C)C)NC(=O)CNC(=O)[C@H](CCC(N)=O)NC(=O)[C@H](Cc1ccc(OP(=O)(O)O)cc1)NC(=O)CCCCNC(=O)c1cc(N=C=S)ccc1-c1c2ccc(=O)cc-2oc2cc(O)ccc12`, the result in assay [1] was Active.

As for `CC(C)C[C@H](NC(=O)CNC(=O)[C@H](CCC(N)=O)NC(=O)[C@H](Cc1ccc(OP(=O)(O)O)cc1)NC(=O)[C@H](CC(C)C)NC(=O)CNC(=O)c1cc(N=C=S)ccc1-c1c2ccc(=O)cc-2oc2cc(O)ccc12)C(=O)N[C@@H](CO)C(N)=O` (HELM PEPTIDE1{[O=C(c1cc(N=C=S)ccc1-c1c2ccc(=O)cc-2oc2cc(O)ccc12)[*:2]].G.L.[O=C([C@H](Cc1ccc(OP(=O)(O)O)cc1)N[*:1])[*:2]].Q.G.L.S.[am]}$$$$V2.0), the result in assay [2] was inactive.

Regarding `CC(C)C[C@H](NC(=O)CNC(=O)[C@H](CCC(N)=O)NC(=O)[C@H](Cc1ccc(OP(=O)(O)O)cc1)NC(=O)CNC(=O)c1cc(N=C=S)ccc1-c1c2ccc(=O)cc-2oc2cc(O)ccc12)C(=O)N[C@@H](CO)C(N)=O` (HELM PEPTIDE1{[O=C(c1cc(N=C=S)ccc1-c1c2ccc(=O)cc-2oc2cc(O)ccc12)[*:2]].G.[O=C([C@H](Cc1ccc(OP(=O)(O)O)cc1)N[*:1])[*:2]].Q.G.L.S.[am]}$$$$V2.0), in assay [2], the outcome was inactive.

For `CC(C)C[C@H](NC(=O)CNC(=O)[C@H](CCC(N)=O)NC(=O)[C@H](Cc1ccc(OP(=O)(O)O)cc1)NC(=O)CCCCNC(=O)c1cc(N=C=S)ccc1-c1c2ccc(=O)cc-2oc2cc(O)ccc12)C(=O)N[C@@H](CO)C(N)=O` ({X2-Ava}-[pY]QGLS-NH2), in assay [3], the pKd was 6.46.

Consider `CC(C)C[C@H](NC(=O)CNC(=O)[C@H](CCC(N)=O)NC(=O)[C@H](Cc1ccc(OP(=O)(O)O)cc1)NC(=O)[C@H](CC(C)C)NC(=O)CCCNC(=O)c1cc(N=C=S)ccc1-c1c2ccc(=O)cc-2oc2cc(O)ccc12)C(=O)N[C@@H](CO)C(N)=O` ({X2-GABA}-L[pY]QGLS-NH2), for which the pKd in assay [3] was 5.07.

In turn, `CC(C)C[C@H](NC(=O)CNC(=O)[C@H](CCC(N)=O)NC(=O)[C@H](Cc1ccc(OP(=O)(O)O)cc1)NC(=O)CCCNC(=O)c1cc(N=C=S)ccc1-c1c2ccc(=O)cc-2oc2cc(O)ccc12)C(=O)N[C@@H](CO)C(N)=O` ({X2-GABA}-[pY]QGLS-NH2) gave a pKd in assay [3] of 5.14.

Usually pKd stands for the Kd on a negative log10 scale, so that one unit is a factor of ten. The low end stands for a high Kd, the high end for a low Kd.
